Activity calls are given as the source filed them. No cut-off for these calls is given here.
Key:
[1] = molecular target: T1, Melatonin receptor type 1B (Homo sapiens, UniProt P49286); experiment: Displacement of 2-[125I]iodomelatonin from human MT2 receptor expressed in CHO cells; type: cell-based
T1 sequence (P49286 whole entry): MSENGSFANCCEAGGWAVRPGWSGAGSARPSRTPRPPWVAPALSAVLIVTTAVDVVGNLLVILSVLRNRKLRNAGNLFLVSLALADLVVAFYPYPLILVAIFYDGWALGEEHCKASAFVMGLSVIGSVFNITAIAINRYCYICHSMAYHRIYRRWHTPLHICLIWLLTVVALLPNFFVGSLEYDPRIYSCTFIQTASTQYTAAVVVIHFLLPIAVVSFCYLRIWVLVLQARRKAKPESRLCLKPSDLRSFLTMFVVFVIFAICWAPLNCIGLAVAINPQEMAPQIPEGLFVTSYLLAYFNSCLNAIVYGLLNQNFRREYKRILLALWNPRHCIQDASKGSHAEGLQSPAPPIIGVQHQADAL

[2] = molecular target: T2, Melatonin receptor type 1A (Homo sapiens, UniProt P48039); experiment: Displacement of 2-[125I]iodomelatonin from human MT1 receptor expressed in CHO cells; type: cell-based
T2 sequence (P48039 whole entry): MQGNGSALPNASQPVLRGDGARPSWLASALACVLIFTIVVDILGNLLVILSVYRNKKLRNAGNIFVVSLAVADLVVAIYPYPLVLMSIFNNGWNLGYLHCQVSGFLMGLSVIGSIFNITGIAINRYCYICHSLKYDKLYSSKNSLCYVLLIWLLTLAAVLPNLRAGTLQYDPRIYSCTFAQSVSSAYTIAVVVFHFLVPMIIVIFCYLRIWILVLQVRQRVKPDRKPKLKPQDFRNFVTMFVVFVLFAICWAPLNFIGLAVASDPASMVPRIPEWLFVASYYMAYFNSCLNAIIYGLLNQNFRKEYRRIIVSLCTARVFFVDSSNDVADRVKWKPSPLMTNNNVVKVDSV

[3] = molecular target: T3, Melatonin receptor type 1B (Homo sapiens) (UniProt P49286); experiment: Activity at human MT2 receptor expressed in CHO cells assessed as inhibition of forskolin-stimulated cAMP formation at >10 nM; type: functional, cell-based
T3 sequence (whole entry): T1 sequence (P49286 whole entry)
Outline: (§1)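 In stable human MT1- or MT2-CHO cells replated in 24-well plates, cells were given 20 min at 37 °C in serum-free medium with 30 µM rolipram and 100 µM forskolin, plus a test compound concentration series within 10-14 to 10^-4 M. Rolipram alone gave basal and rolipram plus forskolin gave maximal accumulation. cAMP was read by EIA kit.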

[4] = molecular target: T2, Melatonin receptor type 1A; experiment: Antagonist activity at human MT1 receptor expressed in CHO cells assessed as inhibition of forskolin-stimulated cAMP formation; type: functional, cell-based; outline: as §1
Homo sapiens = species: Homo sapiens; experiment: Selectivity ratio of Ki for human MT1 receptor to Ki for human MT2 receptor
Outline: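 Whole-cell competition binding used lifted human MT1- or MT2-CHO cells with 80-100 pM 2-[125I]iodomelatonin and test compound (1 pM to 1 µM), 1 h at 25 °C, stopped with cold 50 mM Tris-HCl pH 7.4. Ki came from IC50 by Cheng-Prusoff, mean of three determinations. The ratio is Ki MT1 / Ki MT2.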

[5] = molecular target: T2, Melatonin receptor type 1A; experiment: Activity at high-affinity binding site of human MT1 receptor expressed in CHO cells assessed as decrease in potency of melatonin to inhibit forskolin-induced cAMP accumulation at 10 to 100 nM
[6] = molecular target: T2, Melatonin receptor type 1A; experiment: Activity at low-affinity binding site of human MT1 receptor expressed in CHO cells assessed as increase in potency of melatonin to inhibit forskolin-induced cAMP accumulation at 10 to 100 nM; type: functional, cell-based
[7] = molecular target: T3, Melatonin receptor type 1B (Homo sapiens); experiment: Activity at human MT2 receptor expressed in CHO cells assessed as increase in potency of melatonin to inhibit forskolin-induced cAMP accumulation at 100 nM; type: functional, cell-based
[8] = molecular target: T3, Melatonin receptor type 1B (Homo sapiens); experiment: Activity at human MT2 receptor expressed in CHO cells assessed as increase in potency of melatonin to inhibit forskolin-induced cAMP accumulation at 10 nM; type: functional, cell-based
[9] = molecular target: T3, Melatonin receptor type 1B (Homo sapiens); experiment: Antagonist activity at human MT2 receptor expressed in CHO cells assessed as inhibition of forskolin-stimulated cAMP formation; type: functional, cell-based; outline: as §1

Row | SMILES | Ki ([1]; read-out: Ki) [nM] | Ki ([2]; read-out: Ki) [nM] | also measured
1 | COc1ccc2c(c1)c(CCNC(C)=O)c1n2CC2Cc3ccccc3N2C1 (stereo not drawn) | – | – | Ki ([1]; read-out: pKi (converted)): 60.3 nM; Ki ([2]; read-out: pKi (converted)): 302 nM
2 | COc1cccc(/C(=C/CNC(C)=O)c2ccccc2)c1 | 2.5 | 230 | –
3 | COc1ccc2c(c1)CC1Cn3c(c(CCNC(C)=O)c4cc(OC)ccc43)CN21 (stereo not drawn) | – | – | Ki ([2]; read-out: pKi (converted)): 1780 nM
4 | COc1cccc(C(CCNC(C)=O)c2ccc3ccccc3c2)c1 (stereo not drawn) | 0.11 | 132 | –
5 | COc1ccc2[nH]c(CN3CCc4cc(Br)ccc43)c(CCNC(C)=O)c2c1 | 30 | 85 | –
6 | CCC(=O)NC1Cc2ccccc2C(c2ccccc2)C1 (stereo not drawn) | 0.46 | 59 | –
7 | COc1cccc(Cc2oc3ccc(OC)cc3c2CCNC(C)=O)c1 | 0.25 | 27 | –
8 | COc1ccc2c(c1)CCN2Cc1[nH]c2ccc(OC)cc2c1CCNC(C)=O | 7.1 | 5.8 | –
9 | COc1ccc2[nH]c(CN3CCc4cc(C)ccc43)c(CCNC(C)=O)c2c1 | 15 | 41 | –

More lines, main results first:

Row | Ki ([1]; read-out: Ki) [nM] | Ki ([2]; read-out: Ki) [nM] | SMILES | also measured
10 | 26.5 | 302 | COc1ccc2[nH]c(CN3CCc4ccc([N+](=O)[O-])cc43)c(CCNC(C)=O)c2c1 | Ki ([2]; read-out: pKi (converted)): 309 nM
11 | 0.9 | 797 | COc1ccc2c(c1)[C@@H](CCNC(=O)C1CCC1)C[C@@H](c1ccccc1)C2 | –
12 | 14.5 | 38 | CCC(=O)NCCc1c(CN2CCc3ccccc32)[nH]c2ccc(OC)cc12 | –
13 | 118 | 108 | COc1ccc2[nH]c(CN3CCc4ccc(N)cc43)c(CCNC(C)=O)c2c1 | –
14 | 148 | 1400 | COc1ccc2[nH]c(CN3CCc4ccccc43)c(CCNC(=O)C3CCC3)c2c1 | Ki ([1]; read-out: pKi (converted)): 0.001 nM; Activity [3]: Active; Activity [4]: Active
15 | 0.16 | 1.4 | CCC(=O)NCC1Cc2ccccc2Cc2ccc(OC)cc21 (stereo not drawn) | –
16 | 25 | 121 | COc1ccc2[nH]c(CN3CCCC3)c(CCNC(C)=O)c2c1 | –
17 | 14 | 148 | COc1ccc2[nH]c(CN3c4ccccc4CC3C)c(CCNC(C)=O)c2c1 (stereo not drawn) | Ratio Ki (Homo sapiens): 11
18 | 1.1 | 101 | COc1ccc2[nH]c(CN3CCc4ccccc43)c(CCNC(C)=O)c2c1 | Activity [5]: Active; Ki ([1]; read-out: pKi (converted)): 1.17 nM; Activity [4]: Active; Ratio Ki (Homo sapiens): 91; Ki ([2]; read-out: pKi (converted)): 115 nM; Activity [6]: Active; Activity [7]: Active; Activity [8]: Active; Activity [9]: Active
19 | 8 | 41 | CCCC(=O)NCCc1c(CN2c3ccccc3CC2C)[nH]c2ccc(OC)cc12 (stereo not drawn) | Ratio Ki (Homo sapiens): 5
20 | 9 | – | CCC(=O)NCc1cc2c(OC)cccc2n1Cc1ccc(Cl)cc1 | –

Reference: ChEMBL document CHEMBL1143397 (J Med Chem, 2009)
